ANO1 activ – activators or potentiators of mouse TMEM16A chloride channel; Q8BHY3; HEK293 TMEM16A/YFP-H148Q/I152L, iodide quench fluorescence; active compounds read low; B-score at 10 µM; hit rate 0.3% among 340,000; AID 623877;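 active = fluorescence-ratio B-score plate-corrected deviation score at least 3 library SD below zero, with starting fluorescence score within 5 deviations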;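 also: channel opened by trigger with iodide after compound preincubation; score built on the fluorescence ratio of max minus min over baseline; more negative score means more quench and so TMEM16A activation or potentiation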
Target sequence (Q8BHY3 whole entry, looked up): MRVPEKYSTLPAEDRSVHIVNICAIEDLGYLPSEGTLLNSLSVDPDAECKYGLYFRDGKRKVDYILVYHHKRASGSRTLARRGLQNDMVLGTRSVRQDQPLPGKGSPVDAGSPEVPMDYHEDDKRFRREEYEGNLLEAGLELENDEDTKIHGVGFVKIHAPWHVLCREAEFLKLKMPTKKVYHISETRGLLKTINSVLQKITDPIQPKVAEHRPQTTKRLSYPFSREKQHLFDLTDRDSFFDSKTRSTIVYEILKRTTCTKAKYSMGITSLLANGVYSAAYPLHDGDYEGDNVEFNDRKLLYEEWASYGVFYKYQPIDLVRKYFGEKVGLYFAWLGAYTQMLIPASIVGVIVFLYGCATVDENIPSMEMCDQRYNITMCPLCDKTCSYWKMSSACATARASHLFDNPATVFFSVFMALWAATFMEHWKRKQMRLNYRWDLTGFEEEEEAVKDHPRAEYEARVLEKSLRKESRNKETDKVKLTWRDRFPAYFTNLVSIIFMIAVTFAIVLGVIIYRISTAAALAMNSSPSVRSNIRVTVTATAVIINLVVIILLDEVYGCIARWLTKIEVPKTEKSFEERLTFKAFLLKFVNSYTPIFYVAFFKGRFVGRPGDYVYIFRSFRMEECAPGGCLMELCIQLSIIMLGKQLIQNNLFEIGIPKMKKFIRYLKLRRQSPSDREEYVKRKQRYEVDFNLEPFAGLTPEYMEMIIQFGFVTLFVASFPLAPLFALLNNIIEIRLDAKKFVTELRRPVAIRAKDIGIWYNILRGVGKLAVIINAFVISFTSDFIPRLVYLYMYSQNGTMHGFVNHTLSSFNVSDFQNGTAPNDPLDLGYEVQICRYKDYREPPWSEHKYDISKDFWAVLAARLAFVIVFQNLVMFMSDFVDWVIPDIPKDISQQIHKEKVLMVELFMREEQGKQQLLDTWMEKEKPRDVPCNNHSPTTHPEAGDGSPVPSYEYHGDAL
MC4R antag cAMP – human MC4R antagonism in cAMP assay; P32245; MC4R-expressing cells, MTII-stimulated cAMP, LANCE TR-FRET; inhibition, % at 6.5 µM; hit rate 0.48% among 360,000;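 active = inhibition above its plate's cutoff, the mean of tested wells on that plate plus 3 SD, cut at about 29% in these data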
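Material: U2OS-MC4R stable cell line | Reagent: Melanotan II challenge after compound preincubation | Doses: One concentration, 6.5 µM nominal | Incubation: 30-min compound preincubation, 1-h Melanotan II challenge, 1-h detection, room temperature | Signal: TR-FRET cAMP assay | Replicates: One well per compound, no replicates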
Beta apoptosis – beta cell apoptosis inhibition | INS-1E cytokine-induced death, ATP luminescence, 48 h; percent of positive-control rescue, neutral wells zero | protection from apoptosis, % (no concentration beside the values) | hit rate 0.8% among 300,000 | AID 435005;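 active = Every replicate reaches about 75%, or at least half do and their mean reaches it too, limit read from the data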;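 also: higher means more ATP so stronger rescue from cytokine killing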
MC4R barr agon – agonists of human melanocortin 4 receptor (MC4R) beta-arrestin; activation, % at 8.9 µM; U2OS MC4R beta-arrestin complementation, luminescence; percent of melanotan II response, DMSO zero; hit rate 0.98% among 360,000;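 active = activation above a per-plate cutoff, the mean activation of sample wells on that plate plus 3 SD, cut at about 8% in these data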
CSC inhib – blocks cancer stem cells; cancer stem cell-like cells viability, luminescence; inhibition, % at 7.5 µM; hit rate 1.1% among 300,000; in the data active = inhibition above about 75%; tested in HMLE shEcad cells
ANO1 block – inhibitors of mouse TMEM16A calcium-activated chloride channel; Q8BHY3; AID 588511; HEK293 TMEM16A/YFP iodide influx fluorescence, ionomycin; hit rate 1.2% among 310,000; normalized B-score (activity score, 25-100; higher = stronger inhibition) at 10 µM;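 active = ratio plate-corrected score three or more library SD toward inhibition, starting fluorescence score within five deviations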;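 also: score derived from kinetic fluorescence span divided by baseline fluorescence per well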
Large screens that a line does not name were inactive. The list is not random: actives were taken first. Their share in the collection is about 3.8%.

COC(=O)C1=C(C(=O)OC)[C@@H]2N(C)c3ccc(OC)cc3[C@@]23C[C@@H](C(=O)OC)N(S(=O)(=O)c2ccc(OC)cc2)C3=N1	none
Cc1ccc(C)c(C(=O)Cn2ncc(Cl)c(Cl)c2=O)c1	none
O=C(/C=C/c1c[nH]c2ccccc12)c1cccc2ccccc12	CSC inhib 87
NC(=O)c1ncn([C@@H]2O[C@H](CNC(=O)[C@H](N)CSCc3ccccc3)[C@@H](O)[C@H]2O)n1	none (no result: ANO1 activ, Beta apoptosis, CSC inhib, ANO1 block)
COc1ccc(/C=C/c2nc3ccccc3c(=O)o2)cc1	none
Cc1ccc(-n2nc3c(N4CCC(C(=O)NCCc5ccccc5C)CC4)nnc(C)c3c2C)cc1	MC4R barr agon 16, CSC inhib 83
CN(Cc1ccco1)c1ncnc2ccc(-c3ccc4c(ccn4C)c3)cc12	CSC inhib 84 (no result: ANO1 block)
COc1ccccc1OCCOc1ccc(/C=C2/C(=N)N3OC(C)=CC3=NC2=O)cc1OC	MC4R barr agon 19
COc1cc(/C=N\NC(=O)c2cccnc2)ccc1OC(=O)c1ccccc1Cl	none
COc1ccc(Br)cc1C(=O)Nc1cccc(-c2nnc(-c3ccco3)o2)c1	none
COC(=O)CSC1=C(C#N)C(c2ccc(C)o2)CC(=O)N1 (stereo unspecified)	none
Cc1c(NS(=O)(=O)c2ccc3c(c2)OCCO3)cccc1-c1nc2cccnc2s1	ANO1 block 25
O=C(/C=C/c1cccc(Br)c1)c1ccc2c(c1)OCO2	CSC inhib 78
CCCOc1ccc(CSc2nc3ccccc3[nH]2)cc1	Beta apoptosis 112
COc1cccc(C(=O)O)c1OS(=O)(=O)c1ccc(C)cc1	none (no result: ANO1 activ, Beta apoptosis, CSC inhib, ANO1 block)
O=C(NNc1nc2ccccc2s1)Nc1ccc(F)cc1	none
COc1ccc(CCNC(=O)c2ccc(CN3CCC(Cc4ccccc4)CC3)cc2)cc1OC	ANO1 activ -6.9
Nc1nc(-c2ccccc2)c(CCCNc2ccccc2)c(=O)[nH]1	none (no result: Beta apoptosis, CSC inhib, ANO1 block)
COc1ccc(OC)c(NC(=O)CN2C(=O)C(C)N(c3ccc(C)cc3)C2=O)c1 (stereo unspecified)	none (no result: ANO1 block)
CSc1nc(C)cc(OCC(=O)N/N=C/c2ccccc2O)n1	CSC inhib 89
CCNc1nc(NCC)nc(SCCOC(=O)Nc2ccc(Cl)cc2Cl)n1	MC4R barr agon 8.9
CC[N+](C)(CC)CCOC(=O)C(O)(c1ccccc1)C1CCCCC1 (stereo unspecified)	none
NC(=S)N/N=C1\CC(n2nnn(-c3cccc(Cl)c3)c2=S)C2COC1O2 (stereo unspecified)	ANO1 activ -5.6
COc1ccc(OC)c(S(=O)(=O)Nc2cc(OC)c(Cl)cc2OC)c1	none
Cc1nc2c(-c3ccccc3)c(C)[nH]n2c(=O)c1Cc1ccccc1	none
Cn1c(Cn2c(C(F)(F)F)nc3ccccc32)nc2ccccc21	none
CCCS(=O)(=O)NC(=O)C1(C)CCN(C(=O)c2ccccc2OC(C)=O)C1 (stereo unspecified)	none (no result: ANO1 activ, Beta apoptosis, CSC inhib, ANO1 block)
C(=N\Nc1nc2ccccc2s1)/c1ccccn1	CSC inhib 94 (no result: MC4R antag cAMP, Beta apoptosis, MC4R barr agon)
Cc1ccc(-n2nnc3c(=O)oc4ccccc4c32)cc1	MC4R antag cAMP 46
COc1cc(NC(=O)c2ccccc2)c(OC)cc1NC(=O)Cc1ccc(C)cc1	none
Nc1ccc(Br)cc1-c1nc2ccccc2[nH]c1=O	Beta apoptosis 102 (no result: CSC inhib)
CC(C)CCNC(=S)Nc1ccc([N+](=O)[O-])cc1	ANO1 block 100
O=C(NCc1cccc(Cl)c1)c1ccc2ccccc2n1	none (no result: CSC inhib)
CCCOc1cc(NCc2ccccc2)c2ncn(C(C)C)c2c1	Beta apoptosis 124 (no result: ANO1 block)
Cn1ncc(Cl)c1C(=O)NC1CCCC1	none
CC(=O)Nc1cccc(-c2cc(NC=O)c3ncc(-c4ccc(C(C)=O)cc4)n3c2)c1	none (no result: ANO1 activ, Beta apoptosis, CSC inhib, ANO1 block)
O=C(Cn1nnc(-c2ccccc2F)n1)Nc1ccc2c(c1)OCCO2	none (no result: CSC inhib)
COC(=O)c1ccc(CN(c2ccccn2)S(=O)(=O)c2ccccc2)cc1	none
CC1(C)[C@@H](O)CC[C@]2(C)[C@H]3C(=O)C=C4[C@@H]5C[C@@](C)(C(=O)O)CC[C@]5(C)CC[C@@]4(C)[C@]3(C)CC[C@@H]12	none
CCCn1c(CN2CCCCC2C)nc2c1c(=O)n(C)c(=O)n2C (stereo unspecified)	none (no result: CSC inhib)

Screening results from PubChem.
